Experimental data: ChEMBL document CHEMBL3751738, “Structure-based design and biological evaluation of novel 2-(indol-2-yl) thiazole derivatives as xanthine oxidase inhibitors” (Bioorg Med Chem Lett, 2016)

Experiments:
[1] = Inhibition of butter milk xanthine oxidase (unknown origin) assessed as initial velocity of uric acid formation pre-incubated for 3 mins by spectrophotometry analysis
In short: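 Buttermilk xanthine oxidase diluted to 0.05 U/mL in 50 mM phosphate buffer. Compounds at several concentrations were added in phosphate buffer containing 10% DMSO and pre-incubated 3 min at room temperature. The reaction was started with xanthine solution (200 µM as added). Uric acid formation was read at 293 nm, with the linear rate over 5 min taken as initial velocity. % inhibition was calculated against the no-inhibitor rate, and IC50 derived.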

[2] = Half life in rat liver microsomes; assay type: ADME
Rattus norvegicus = assay: Inhibition of oxonic acid-induced high uric acid level in Sprague-Dawley rat plasma at 10 mg/kg, po after 1 hr; assay type: functional
In short: (§1)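 Hyperuricemia was induced in male SD rats (about 200 g) with potassium oxonate 300 mg/kg i.p., suspended in 0.8% carboxymethylcellulose. One hour later compounds were dosed orally in PEG400:ethanol (2:1), and blood was taken 1 h post-dose for plasma uric acid. Inhibition was scaled with the normal group as 100% and the oxonate control as 0%. Statistics used ANOVA with Dunnett's post-test.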

[3] = Cmax in Sprague-Dawley rat at 10 mg/kg, po; assay type: ADME, organism-based; set-up: dose 10 mg/kg, route oral; conditions: in vivo
In short: (§2)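 Single oral dose of 10 mg/kg given to SD rats. Plasma Cmax, Tmax, AUC0–last, AUC0–infinity and t1/2 were determined, n = 3.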

[4] = Plasma concentration in Sprague-Dawley rat at 10 mg/kg, po after 1 hr; assay type: ADME, organism-based; in short: as §1
[5] = AUC (0 to last) in Sprague-Dawley rat at 10 mg/kg, po; assay type: ADME, organism-based; set-up: dose 10 mg/kg, route oral, time 0 - last; conditions: in vivo; in short: as §2
[6] = AUC (0 to infinity) in Sprague-Dawley rat at 10 mg/kg, po; assay type: ADME, organism-based; set-up: dose 10 mg/kg, route oral, time infinity; conditions: in vivo; in short: as §2
[7] = Tmax in Sprague-Dawley rat at 10 mg/kg, po; assay type: ADME, organism-based; conditions: in vivo; in short: as §2
[8] = Half life in Sprague-Dawley rat at 10 mg/kg, po; assay type: ADME, organism-based; conditions: in vivo; in short: as §2

IC50 [1] [µM] | half-life [2] [h] | Structure (SMILES) | inhibition in vivo at 10 mg/kg (Rattus norvegicus) [%] | other results
0.0061 | 2.17 | Cc1nc(-c2cc3cc(OC(C)C)cc(C#N)c3[nH]2)sc1C(=O)O | 19 | Cmax [3]: 3.75 µg/mL
0.0089 | 3.67 | Cc1nc(-c2cc3cc(Oc4ccccc4)cc(C#N)c3[nH]2)sc1C(=O)O | – | –
0.0094 | 2.96 | Cc1nc(-c2cc3cc(NC4CCCC4)cc(C#N)c3[nH]2)sc1C(=O)O | – | Cmax [3]: 0.3 µg/mL
0.0036 | 14.6 | Cc1nc(-c2cc3cc(CNS(C)(=O)=O)cc([N+](=O)[O-])c3[nH]2)sc1C(=O)O | 0 | concentration at 1 h [4]: 0.017 µg/mL
0.0093 | 1.5 | Cc1nc(-c2cc3cc(NCc4ccccc4)cc(C#N)c3[nH]2)sc1C(=O)O | – | –
0.0143 | 4.69 | Cc1nc(-c2cc3cc(Oc4ccccc4)cc(Cl)c3[nH]2)sc1C(=O)O | – | –
0.209 | 1.61 | Cc1nc(-c2cc3cc(OCC(C)C)ccc3[nH]2)sc1C(=O)O | – | –
0.0069 | 2.51 | Cc1nc(-c2cc3cc(N4CCCCC4)cc(C#N)c3[nH]2)sc1C(=O)O | – | Cmax [3]: 0.74 µg/mL
0.522 | – | Cc1nc(-c2cc3cc(OCc4ccccc4)ccc3[nH]2)sc1C(=O)O | – | –
0.0057 | 2.07 | Cc1nc(-c2cc3cc(OC4CCCC4)cc(C#N)c3[nH]2)sc1C(=O)O | 2.3 | Cmax [3]: 0.72 µg/mL
0.017 | 1.52 | Cc1nc(-c2cc3cc(Oc4ccccc4)cc(Br)c3[nH]2)sc1C(=O)O | – | –
0.007 | 0.402 | COc1cc([N+](=O)[O-])c2[nH]c(-c3nc(C)c(C(=O)O)s3)cc2c1 | 4 | concentration at 1 h [4]: 0.1 µg/mL
0.0159 | 4.03 | Cc1nc(-c2cc3cc(Oc4ccccc4)cc([N+](=O)[O-])c3[nH]2)sc1C(=O)O | 7.1 | Cmax [3]: 3.2 µg/mL
0.792 | – | COc1ccc2[nH]c(-c3nc(C)c(C(=O)O)s3)cc2c1 | – | –
0.0318 | – | Cc1nc(-c2cc3cc(N)cc(C#N)c3[nH]2)sc1C(=O)O | – | –
0.233 | 1.94 | Cc1nc(-c2cc3cc(Oc4ccccc4)ccc3[nH]2)sc1C(=O)O | – | –
2.2 | – | COc1ccc2cc(-c3nc(C)c(C(=O)O)s3)[nH]c2c1 | – | –
0.481 | – | Cc1nc(-c2cc3ccc(OCC(C)C)cc3[nH]2)sc1C(=O)O | – | –
0.0051 | 4.13 | Cc1nc(-c2cc3cc(OC(C)C)cc([N+](=O)[O-])c3[nH]2)sc1C(=O)O | 43 | Cmax [3]: 4.94 µg/mL; AUC(0-t) [5]: 8.23 µg·h/mL; AUC(0-inf) [6]: 13.1 µg·h/mL; Tmax [7]: 0.42 h; half-life [8]: 3.45 h
0.0031 | – | Cc1nc(-c2ccc(OCC(C)C)c(C#N)c2)sc1C(=O)O [FEBUXOSTAT] | 60 | –
0.0053 | – | N#Cc1cc(-c2n[nH]c(-c3ccncc3)n2)ccn1 [TOPIROXOSTAT] | – | –

Structure (SMILES) | IC50 [1] [µM] | half-life [2] [h] | inhibition in vivo at 10 mg/kg (Rattus norvegicus) [%] | other results
Oc1ncnc2[nH]ncc12 [ALLOPURINOL] | 3.74 | – | – | –
